Pf Dd2 growth = P. falciparum Dd2 growth inhibition; activity change, % at 10 µM; SYBR Green, 72 h; stronger effect = lower value; hit rate 2.3% among 94,000; in the data active = activity change below about -80%; inconclusive = no clear call, values can overlap the other calls
GASC1 inh = KDM4C (human) demethylase inhibition; GST-KDM4C 2-372, H3K9me3 peptide, LANCE TR-FRET; inhibition, % at 12.5 µM; hit rate 0.15% among 96,000; AID 720574;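 active = mean replicate inhibition above about 25%, with at least 55% of replicates also reaching it, limit read from the data, passing the limit was not always enough; inconclusive = only one of those two conditions met; inactive = neither condition met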
Target sequence (Q9H3R0 2-372 limits assumed): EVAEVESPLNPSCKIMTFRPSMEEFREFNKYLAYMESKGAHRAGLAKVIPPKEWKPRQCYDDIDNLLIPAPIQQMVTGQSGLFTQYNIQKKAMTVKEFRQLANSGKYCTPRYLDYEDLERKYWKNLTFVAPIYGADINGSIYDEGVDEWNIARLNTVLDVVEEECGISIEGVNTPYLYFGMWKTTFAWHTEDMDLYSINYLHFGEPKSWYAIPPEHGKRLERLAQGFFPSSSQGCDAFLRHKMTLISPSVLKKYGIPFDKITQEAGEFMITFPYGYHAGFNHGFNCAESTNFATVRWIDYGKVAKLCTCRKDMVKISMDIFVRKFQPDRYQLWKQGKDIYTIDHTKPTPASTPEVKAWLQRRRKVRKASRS
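Test system – GST-tagged GASC-1 (JMJD2C) catalytic fragment, aa 2-372 · Medium – HEPES buffer, pH 7.5, plus ascorbate · Reagent – H3K9me3 peptide with Fe(II)/2OG · Compound – one test concentration per compound · Timing – 30 min reaction, 60 min detection, RT · Technique – TR-FRET with Eu antibody and ULight streptavidin, EDTA stop · Read-out basis – inhibition from TR-FRET ratio decrease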
IDH1 R132H inh = IDH1 R132H (human) inhibition; inhibition, % at 10 µM; hit rate 0.18% among 70,000; O75874; AID 624101; IDH1 R132H reductase, diaphorase/resazurin fluorescence, 60 min; in the data active = inhibition above about 34%; inconclusive = no clear call, values can overlap the other calls; inactive = below about 11%;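 note: 0% = DMSO and 100% = no enzyme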
Target sequence (O75874 whole entry R132H): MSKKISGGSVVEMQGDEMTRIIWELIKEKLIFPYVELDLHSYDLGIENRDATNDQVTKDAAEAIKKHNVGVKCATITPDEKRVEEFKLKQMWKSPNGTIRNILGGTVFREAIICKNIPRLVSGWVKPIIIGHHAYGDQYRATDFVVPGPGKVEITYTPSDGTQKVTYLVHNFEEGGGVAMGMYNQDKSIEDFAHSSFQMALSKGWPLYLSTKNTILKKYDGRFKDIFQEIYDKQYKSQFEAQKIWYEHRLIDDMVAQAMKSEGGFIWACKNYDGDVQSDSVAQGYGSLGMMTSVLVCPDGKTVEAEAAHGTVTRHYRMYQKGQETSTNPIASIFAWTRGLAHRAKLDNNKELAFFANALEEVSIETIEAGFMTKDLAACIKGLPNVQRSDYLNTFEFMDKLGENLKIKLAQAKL
T cruzi growth-1 = T. cruzi proliferation inhibition. AID 624255. inhibition, % at 8.34 µM. T. cruzi beta-gal in NIH3T3, GalScreen luminescence, 90 h. hit rate 5.9% among 77,000;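 active = mean inhibition above about 93%, with at least 55% of replicates each passing it, limit read from the data, passing the limit was not always enough; inconclusive = only one of those two conditions holds; inactive = neither condition holds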
T cruzi growth-2 = inhibitors of T. cruzi proliferation; hit rate 72% among 5,600; AID 651739; T. cruzi beta-gal in NIH3T3, GalScreen luminescence, 90 h; shares compounds with T cruzi growth-1; inhibition, % at 8.35 µM;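 active = mean replicate inhibition above about 95% and at least 55% of replicates individually reaching it, limit read from the data; inconclusive = only one of the two criteria is met; inactive = neither criterion is met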
T cruzi growth-3 = Trypanosoma cruzi proliferation inhibition; shares compounds with T cruzi growth-1; T. cruzi beta-gal in NIH3T3, GalScreen luminescence, 90 h; inhibition, % at 2.09 µM; hit rate 21% among 5,600; AID 651740;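 active = mean inhibition above about 95%, with at least 55% of replicates also reaching it, limit read from the data; inconclusive = meets just one of the two conditions; inactive = meets neither condition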;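 note: plate controls were neutral control median for no effect and positive control median for full effect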
3T3 cytotox = kills mouse NIH/3T3 fibroblasts; hit rate 14% among 5,600; NIH/3T3 viability, CellTiter-Glo ATP luminescence, 90 h; shares compounds with T cruzi growth-1; cytotoxicity (signal decrease), % at 8.35 µM; AID 651742;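 active = mean signal decrease across replicates above about 35% based on untreated-well scatter, with enough replicates individually passing, limit read from the data; inconclusive = no rule stated though some were filed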;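 note: 0% = median of neutral control wells and 100% = median of positive control wells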
NIH3T3 tox 2 = kills mouse NIH/3T3 fibroblasts. shares compounds with T cruzi growth-1. NIH/3T3 viability, CellTiter-Glo ATP luminescence, 90 h. inhibition, % at 24.9 µM. AID 651744. hit rate 56% among 5,600;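 active = mean loss of cell viability signal at or above a set limit, and enough replicates individually reaching it; inconclusive = meets only the mean limit or only the replicate share; inactive = meets neither condition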;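 note: 0% = median of neutral control wells and 100% = median of positive control wells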
Numbers without * were called inactive. Shown are actives, neighbours in structure and some others; about 5.9% of the full set was active somewhere.

How did CCCN(C)C[C@@H]1OCCCC[C@@H](C)Oc2ccc(NS(=O)(=O)c3ccc(Cl)cc3)cc2C(=O)N([C@H](C)CO)C[C@@H]1C do in these assays?
Pf Dd2 growth: -60.9; GASC1 inh: -0.5; IDH1 R132H inh: 0.4; T cruzi growth-1: -1.9

What do the screens show for `CCCN(C)C[C@@H]1Oc2cc(C#Cc3ccccc3)ccc2S(=O)(=O)N([C@@H](C)CO)C[C@@H]1C`?
Pf Dd2 growth: -79.3; GASC1 inh: -5.3; IDH1 R132H inh: -1.1; T cruzi growth-1: 111.5*; T cruzi growth-2: 112.6*; T cruzi growth-3: 72.3; 3T3 cytotox: 4.0; NIH3T3 tox 2: 104.1*

Results for COc1ccc(S(=O)(=O)Nc2ccc3c(c2)C(=O)N([C@H](C)CO)C[C@H](C)[C@@H](CN(C)CC2CCCCC2)OCCCC[C@H](C)O3)cc1 ?
Pf Dd2 growth: -29.5; GASC1 inh: -0.5; IDH1 R132H inh: -0.6; T cruzi growth-1: inconclusive; T cruzi growth-2: 104.0*; T cruzi growth-3: 67.4; 3T3 cytotox: 19.4; NIH3T3 tox 2: 81.5*

What do the screens show for `C[C@@H]1CCCCO[C@H](CN(C)C(=O)Nc2ccc(F)cc2)[C@@H](C)CN([C@H](C)CO)C(=O)c2cc(NC(=O)Nc3ccc(C(F)(F)F)cc3)ccc2O1`?
Pf Dd2 growth: -6.9; GASC1 inh: 0.2; T cruzi growth-1: inconclusive; T cruzi growth-2: 104.6*; T cruzi growth-3: 100.8*; 3T3 cytotox: 16.2; NIH3T3 tox 2: 23.9

How did COc1ccccc1C#Cc1ccc2c(c1)O[C@@H](CN(C)Cc1ccccc1)[C@H](C)CN([C@@H](C)CO)S2(=O)=O do in these assays?
Pf Dd2 growth: -66.4; GASC1 inh: -3.7; IDH1 R132H inh: -2.5; T cruzi growth-1: 118.8*; T cruzi growth-2: 87.5; T cruzi growth-3: 111.9*; 3T3 cytotox: 44.7*; NIH3T3 tox 2: 42.5*

What do the screens show for `Cc1ccc(C(=O)NC(=O)CSc2nnnn2-c2ccccc2)cc1`?
IDH1 R132H inh: 0.4

How did C[C@@H]1CN([C@H](C)CO)C(=O)c2cc(NC(=O)NC3CCCCC3)ccc2O[C@@H](C)CCCCO[C@H]1CN(C)C(=O)Nc1ccc(C(F)(F)F)cc1 do in these assays?
GASC1 inh: 0.2; IDH1 R132H inh: 0.1

How did CC(O)CNS(=O)(=O)c1cccc([N+](=O)[O-])c1 (stereo not given) do in these assays?
IDH1 R132H inh: 0.6

How did Cn1cnc(S(=O)(=O)N2CCCCN3[C@H](CO)[C@H](c4ccc(-c5ccccc5)cc4)[C@H]3C2)c1 do in these assays?
Pf Dd2 growth: 16.9; GASC1 inh: -0.5; T cruzi growth-1: inconclusive; T cruzi growth-2: 25.8; T cruzi growth-3: 9.0; 3T3 cytotox: 3.4; NIH3T3 tox 2: 30.0*

How did CCc1cnc(N2[C@@H](C#N)[C@@H](c3ccc(C#CCC4CCCC4)cc3)[C@@H]2CO)s1 do in these assays?
Pf Dd2 growth: -40.5; GASC1 inh: -0.6; T cruzi growth-1: 97.1*; T cruzi growth-2: 99.0*; T cruzi growth-3: 110.9*; 3T3 cytotox: -6.3; NIH3T3 tox 2: 104.2*

How did COc1cc(C2c3c(oc4ccc(Cl)cc4c3=O)C(=O)N2Cc2ccco2)cc(Br)c1O (stereo not given) do in these assays?
IDH1 R132H inh: -0.3

What do the screens show for `CCc1cnc(N2[C@H](CO)[C@@H](c3ccc(C#CC(C)C)cc3)[C@@H]2C#N)s1`?
Pf Dd2 growth: -41.5; GASC1 inh: -1.2; T cruzi growth-1: 98.9*; T cruzi growth-2: 100.7*; T cruzi growth-3: 104.5*; 3T3 cytotox: -2.3; NIH3T3 tox 2: 52.3*

What do the screens show for `CCCC#Cc1ccc2c(c1)O[C@H](CN(C)C(=O)Nc1ccc(OC)cc1)[C@H](C)CN([C@@H](C)CO)S2(=O)=O`?
Pf Dd2 growth: -51.1; GASC1 inh: 1.4; T cruzi growth-1: 86.4

How did COc1cc(C(=O)OCc2ccc(-c3cccc(Cl)c3Cl)o2)cc(OC)c1OC do in these assays?
IDH1 R132H inh: 0.4

Results for Cc1ccccc1-c1ccc([C@H]2[C@@H](CO)N3CCCCN(C(=O)c4cccnc4)C[C@@H]23)cc1 ?
Pf Dd2 growth: 47.9; GASC1 inh: 0.0; T cruzi growth-1: 102.5*; T cruzi growth-2: 99.5*; T cruzi growth-3: 102.4*; 3T3 cytotox: 37.7*; NIH3T3 tox 2: 48.7*

How did COc1cccc(S(=O)(=O)N(C)C[C@@H]2Oc3cc(C#CCC(C)C)ccc3S(=O)(=O)N([C@@H](C)CO)C[C@H]2C)c1 do in these assays?
Pf Dd2 growth: inconclusive; GASC1 inh: -0.5; IDH1 R132H inh: -3.5; T cruzi growth-1: 96.2*; T cruzi growth-2: 103.1*; T cruzi growth-3: 108.5*; 3T3 cytotox: 43.4*; NIH3T3 tox 2: 77.7*

How did N#C[C@H]1[C@H](c2ccc(C#Cc3ccccc3F)cc2)[C@H](CO)N1C(=O)C1CC1 do in these assays?
Pf Dd2 growth: -9.0; GASC1 inh: -2.1; T cruzi growth-1: 49.8

Results for C[C@H]1CN([C@@H](C)CO)C(=O)Cc2cc(NC(=O)CCCN(C)C)ccc2O[C@@H]1CN(C)C(=O)Nc1ccc2c(c1)OCO2 ?
Pf Dd2 growth: -45.9; GASC1 inh: 4.0; IDH1 R132H inh: 0.2; T cruzi growth-1: inconclusive; T cruzi growth-2: 17.1; T cruzi growth-3: 26.5; 3T3 cytotox: -11.2; NIH3T3 tox 2: -2.0

Results for Cn1cnc(S(=O)(=O)N2CCCCN3[C@H](CO)[C@H](c4ccc(C#CC5CCCC5)cc4)[C@H]3C2)c1 ?
Pf Dd2 growth: -41.3; GASC1 inh: -0.1; T cruzi growth-1: 110.8*; T cruzi growth-2: 95.2*; T cruzi growth-3: 27.2; 3T3 cytotox: 30.5; NIH3T3 tox 2: 105.2*

How did COc1ccc2c3c(n(C)c2c1)[C@@H](CO)N(CC1CC1)CC31CCN(C(=O)c2ccccc2)CC1 do in these assays?
Pf Dd2 growth: 13.0

What do the screens show for `C[C@@H]1CCCCO[C@@H](CN(C)C(=O)C2CCCCC2)[C@H](C)CN([C@@H](C)CO)C(=O)c2cc(NC(=O)Nc3cccc4ccccc34)ccc2O1`?
Pf Dd2 growth: -2.4; GASC1 inh: -0.8; IDH1 R132H inh: -2.4; T cruzi growth-1: 115.6*; T cruzi growth-2: 104.2*; T cruzi growth-3: 72.7; 3T3 cytotox: -15.3; NIH3T3 tox 2: 8.1

What do the screens show for `O=C(CCCN1C(=O)c2ccccc2C1=O)Nc1cccc(Cl)c1Cl`?
IDH1 R132H inh: 0.3

What do the screens show for `C[C@H]1CN([C@@H](C)CO)S(=O)(=O)c2ccc(C#Cc3ccccc3)cc2O[C@H]1CN(C)S(=O)(=O)c1ccccc1F`?
Pf Dd2 growth: -63.8; GASC1 inh: -3.8; IDH1 R132H inh: -0.4; T cruzi growth-1: 123.1*; T cruzi growth-2: 105.7*; T cruzi growth-3: inconclusive; 3T3 cytotox: 16.3; NIH3T3 tox 2: -4.8

What do the screens show for `C[C@H]1CN([C@@H](C)CO)C(=O)Cc2cc(NC(=O)c3ccncc3)ccc2O[C@H]1CN(C)Cc1ccc(Oc2ccccc2)cc1`?
Pf Dd2 growth: 13.1; GASC1 inh: -2.4; IDH1 R132H inh: 0.0; T cruzi growth-1: 97.0*; T cruzi growth-2: 97.5*; T cruzi growth-3: 47.9; 3T3 cytotox: 33.3; NIH3T3 tox 2: 104.3*

Screening data: PubChem BioAssay, Broad Institute
